Assay [1] in a line: inhibitors of TNFa-induced NFkB p65 translocation, primary screen, imaging, HUVEC, MLSMR starter and 10KST1 sets (AID 438;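 active = inhibition above 20% together with a positive visual image hit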;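 note: compound added about 3h40 before a 20 min TNFalpha stimulation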;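 for inhibition: signal is the nuclear over cytoplasmic p65 intensity ratio per well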). Particulars: HUVEC TNFa-induced p65 nuclear translocation; cell count: measured here: nuclei count (cytotoxicity indicator), at 2.08 µM; inhibition: at 2 µM, stronger effect = higher value, 0% TNFa-plus-vehicle, 100% no-TNFa wells.
Assay [2] in a line: inhibitors of E-selectin induction by TNFa, primary screen, imaging, HUVEC, immunofluorescence, MLSMR starter and 10KST1 sets (AID 487;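 active = visually confirmed hit in the image check and inhibition above 20%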;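 for inhibition: signal is fraction of cell area covered by stained E-selectin grains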;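 for nuclei count: 100% = median nuclei count of all wells on the same plate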). Particulars: HUVEC TNFalpha-induced E-selectin immunofluorescence imaging, at 2 µM; inhibition: stronger effect = higher value; nuclei count: measured here: cell number, toxicity.
The nature of assay [3]: DUSP6 inhibitors restoring Erk phosphorylation by chemical complementation, primary imaging in DUSP6-transfected HeLa (AID 609;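 active = compounds giving at least 50% inhibition in the cell-based MKP-3 phosphatase rescue imaging test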;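 for inhibition: phospho-Erk level distribution per well compared with pooled transfected vehicle control wells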). Particulars: HeLa MKP-3 transfected, phospho-Erk imaging KS statistic, at 10 µM, cells stimulated with TPA for 15 min.
Assay [4] has as its target Dual specificity protein phosphatase 6 (Homo sapiens) (UniProt Q16828). The assay is described as above. Particulars: HeLa MKP-3 transfected, phospho-Erk imaging KS statistic; at 10 µM; stronger effect = higher value; cells stimulated with TPA for 15 min.
Assay [5] addresses Voltage-gated potassium channel subunit beta-2 (Rattus norvegicus) (UniProt P62483). The assay can be described thus: KvBeta enzyme negative modulators, primary screen, biochemical, NADPH fluorescence (AID 622;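 active = fluorescence slope higher than the sample average by over 3 SD, cut at about -0.22 in these data, passing the limit was not always enough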;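 note: slope of raw intensity against log time taken from 70 to 1610 s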). The conditions noted are these: recombinant KvBeta, 4-cyanobenzaldehyde reduction, at 10 µM, stronger effect = higher value.
For assay [6] the target is unchanged. Kind of assay: KvBeta positive modulators, primary screen, biochemical, NADPH fluorescence (AID 623;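 active = NADPH fluorescence slope more negative than the mean of all samples by about 3 SD, 99.7% confidence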;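 note: fluorescence intensity change per second fitted from 20 to 320 s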). The conditions noted are these: Recombinant KvBeta, NADPH fluorescence decrease slope, 10 min; at 10 µM; stronger effect = lower value.
Assay [7] has as its target Alpha-2C adrenergic receptor (Homo sapiens) (UniProt P18825). The assay can be described thus: modulators of alpha2C/GIRK thallium flux, primary screen, cell-based, HEK293 alpha2C/GIRK1/2 (AID 624;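 active = fluorescence slope after compound addition differing from the mean of all screened samples at 99.7% confidence, in either direction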;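 note: slope of fluorescence ratio to pre-addition baseline per second over 15 to 24 s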). Particulars: thallium flux BTC fluorescence, at 10 µM, actives lie on both sides.
The nature of assay [8]: inhibitors of larval lipid processing in zebrafish, primary screen, whole organism, PED6 fluorescence, gall bladder and intestine (AID 686).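 Note: larvae 5 to 7 days old with five fish per well; signal comes from phospholipase A2 cleavage of quenched PED6 carried via bile; overnight exposure to compound and PED6 before scoring.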 Particulars: Zebrafish larvae PED6 lipid processing, fluorescence scoring; screened at 20 µM (by protocol). An outline of the steps:
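Doses: 20 µM single dose. Test system: live zebrafish larvae aged 5-7 days, whole organism. Quantity: five larvae per well. Measured by: By-eye fluorescence microscopy. Reagent: ingested quenched lipid PED6 at 100 nM. Read-out: visual per-well fluorescence inhibition score. Times: overnight exposure of larvae to compound plus PED6.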

Assay [9] in a line: inhibitors of Chlamydomonas gravitaxis, primary screen, whole organism, Chlamydomonas reinhardtii, WT vs cilia-less mutant, absorbance, 96-well (AID 463189;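 active = inhibition at or above 50% relative to wild type and mutant plate controls; inactive = inhibition below 50%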;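 note: 0% = wild type cc124 cells in DMSO and 100% = ciliumless bld1 mutant cells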). Particulars: OD600 absorbance, 2 days, at 10 µM, stronger effect = higher value.
[10] abbreviates: measured here: cell density z-score.
Where [11] appears, read: measured here: nuclear c-Myc green intensity z-score.
The mark [12] stands for this setting: measured here: nuclear pErk red intensity z-score, stronger effect = higher value.

The source made the active and inactive calls.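 Rule for the calls, unless noted: active = a full or partial loss of lipid-probe fluorescence in the fish gall bladder, intestine or both, judged by eye; inactive = no fluorescence loss, or compound toxic to the fish.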

Alpha-2C adrenergic receptor (Homo sapiens), sequence (P18825 whole entry, looked up): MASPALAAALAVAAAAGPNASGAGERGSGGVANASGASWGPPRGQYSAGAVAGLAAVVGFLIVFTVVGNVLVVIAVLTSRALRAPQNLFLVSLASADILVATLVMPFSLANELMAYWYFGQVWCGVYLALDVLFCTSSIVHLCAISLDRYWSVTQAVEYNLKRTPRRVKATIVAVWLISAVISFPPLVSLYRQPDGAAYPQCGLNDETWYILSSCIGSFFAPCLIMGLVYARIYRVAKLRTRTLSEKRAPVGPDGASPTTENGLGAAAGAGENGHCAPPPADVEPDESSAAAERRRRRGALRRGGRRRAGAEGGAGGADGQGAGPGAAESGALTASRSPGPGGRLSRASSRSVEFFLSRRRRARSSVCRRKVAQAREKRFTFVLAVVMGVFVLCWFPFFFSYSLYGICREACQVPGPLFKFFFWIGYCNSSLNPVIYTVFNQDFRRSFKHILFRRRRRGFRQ
Voltage-gated potassium channel subunit beta-2 (Rattus norvegicus), sequence (P62483 whole entry, looked up): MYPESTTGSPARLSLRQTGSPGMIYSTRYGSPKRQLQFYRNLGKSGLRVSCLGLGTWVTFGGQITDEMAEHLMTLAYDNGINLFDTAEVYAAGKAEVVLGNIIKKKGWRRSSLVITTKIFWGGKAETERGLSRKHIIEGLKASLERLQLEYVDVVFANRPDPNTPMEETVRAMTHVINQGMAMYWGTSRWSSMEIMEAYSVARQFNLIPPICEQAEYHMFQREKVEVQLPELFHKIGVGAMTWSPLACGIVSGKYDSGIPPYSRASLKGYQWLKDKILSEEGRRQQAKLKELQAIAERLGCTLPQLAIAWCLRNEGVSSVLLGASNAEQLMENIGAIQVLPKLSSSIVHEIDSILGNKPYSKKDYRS
Dual specificity protein phosphatase 6 (Homo sapiens), sequence (Q16828 whole entry, looked up): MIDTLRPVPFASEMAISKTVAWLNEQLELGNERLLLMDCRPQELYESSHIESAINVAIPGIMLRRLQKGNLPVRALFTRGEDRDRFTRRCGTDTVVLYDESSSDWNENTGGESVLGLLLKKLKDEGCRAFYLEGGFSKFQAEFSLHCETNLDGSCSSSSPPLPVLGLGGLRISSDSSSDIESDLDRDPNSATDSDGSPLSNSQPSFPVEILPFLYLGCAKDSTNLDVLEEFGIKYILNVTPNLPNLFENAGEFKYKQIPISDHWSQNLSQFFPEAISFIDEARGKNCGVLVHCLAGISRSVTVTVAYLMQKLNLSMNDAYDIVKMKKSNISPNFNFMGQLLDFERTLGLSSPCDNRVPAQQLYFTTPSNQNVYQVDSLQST

In general, inhibition refers to the relative decrease from the control value, in per cent. Consider `Cc1cc(C(F)(F)F)c(C#N)c(SCC(=O)NC2CC2)n1`, for which, in [1], the cell count worked out at 541. Also, the inhibition is -11.5% (inactive) in [1], 2.6% (inactive) in assay [2], 15.5% (inactive) in assay [4] and 7.84% (inactive) in [9]. Moreover, the nuclei count in assay [2] came to 99.8%. Moreover, the z-score in assay [3] (setting [10]) was 1.52; in assay [3] (setting [11]), -0.242; in [3] (setting [12]) it was -0.534. Moreover, the fluorescence slope in assay [5] is -0.514 (inactive). Further, in assay [6], the NADPH fluorescence slope was -3.6e-05 (inactive). Moreover, the slope in [7] is 0.0063 (inactive). Besides, the outcome in assay [8] was inactive.
For `CCOC(=O)c1nc2nc(C)c(Cl)c(=O)n2[nH]1`, the cell count in assay [1] stood at 529. The inhibition is 3.9% (inactive) in assay [1], -83.9% (inactive) in assay [2], 14% (inactive) in assay [4] and 0.754% (inactive) in [9]. For the same compound, the nuclei count in assay [2] was 153%. Also, the z-score in [3] (setting [10]) is 0.438; in [3] (setting [11]), -0.565; in assay [3] (setting [12]), -0.252. For the same compound, the fluorescence slope in assay [5] was -0.497 (inactive). Further, the NADPH fluorescence slope in assay [6] is -4.1e-05 (inactive). In assay [7], the slope was 0.00501 (inactive). Moreover, the compound was called inactive in assay [8].
Take `Cc1ccc(-c2ccccc2NC(=O)C2C3C=CC(C3)C2C(=O)O)o1` (centres undefined): the cell count in assay [1] is 553. The inhibition in assay [1] was -2.2% (inactive); in [2] it was -4.5% (inactive); in [4], 14% (inactive); in assay [9], 7.64% (inactive). In assay [2], the nuclei count was 154%. Moreover, the z-score in [3] (setting [10]) was 0.45; in [3] (setting [11]), -0.671; in assay [3] (setting [12]), -0.083. The fluorescence slope in assay [5] was -0.352 (inactive). Also, the NADPH fluorescence slope in [6] was 5.5e-06 (inactive). Also, the slope in assay [7] was 0.00466 (inactive). For the same compound, in [8], the call was inactive.
Consider `Cn1c(O)c(C=Nc2ccc(Cc3ccncc3)cc2)c(=O)n(C)c1=O`, for which the cell count in [1] was 642. The inhibition in assay [1] is 6.6% (inactive); in assay [2], -91% (inactive); in assay [4], 4.25% (inactive); in assay [9] it was -1.46% (inactive). Further, in assay [2], the nuclei count was determined as 136%. Besides, the z-score was -1.1 in assay [3] (setting [10]), -0.451 in [3] (setting [11]) and 0.687 in [3] (setting [12]). Moreover, the fluorescence slope in assay [5] was -0.486 (inactive). Besides, in assay [6], the NADPH fluorescence slope was -9.5e-05 (inactive). In addition, the slope in assay [7] is 0.00577 (inactive). Further, the outcome in assay [8] was inactive.
Regarding `N#Cc1c(-c2ccco2)cc(C2CC2)nc1N`, in assay [1], the cell count turned out to be 528. For the same compound, the inhibition was -3.5% (inactive) in [1], -51.8% (inactive) in assay [2], -1.12% (inactive) in assay [4] and -5.69% (inactive) in assay [9]. In [2], this compound returned a nuclei count of 107%. The z-score in assay [3] (setting [10]) is -1.1; in assay [3] (setting [11]), -0.229; in [3] (setting [12]), -0.103. Further, the fluorescence slope in [5] was -0.43 (inactive). Moreover, the NADPH fluorescence slope in [6] is -0.00027 (inactive). Also, the slope in assay [7] is 0.00359 (inactive). Besides, the outcome in assay [8] was inactive.
`CCN(CC)CCN1C(=O)C(=O)/C(=C(/O)c2ccc(F)cc2)C1c1cccnc1` (centres undefined): in assay [1], the cell count was determined as 488. Further, the inhibition is -18.4% (inactive) in assay [1], -35.7% (inactive) in assay [2], -2.47% (inactive) in assay [4] and -7.28% (inactive) in assay [9]. In addition, the nuclei count in assay [2] stood at 128%. The z-score was -0.0126 in assay [3] (setting [10]), -0.441 in assay [3] (setting [11]) and 0.45 in assay [3] (setting [12]). For the same compound, the fluorescence slope in assay [5] was -0.493 (inactive). Also, in assay [6], the NADPH fluorescence slope is -5.5e-05 (inactive). Further, in assay [7], the slope is 0.00472 (inactive). The outcome in [8] was inactive.
Take `Cc1ccc2c(=O)c(CN(C)C3CCN(C)CC3)c(C)[nH]c2c1C`: the cell count in assay [1] stood at 498. Further, the inhibition in [1] is -21.3% (inactive); in assay [2] it was -40.5% (inactive); in [4], 1.12% (inactive); in assay [9], 1.23% (inactive). In assay [2], this compound yielded a nuclei count of 142%. The z-score was 0.488 in assay [3] (setting [10]), 0.313 in assay [3] (setting [11]) and -0.364 in assay [3] (setting [12]). In assay [5], the fluorescence slope is -0.491 (inactive). Moreover, in [6], the NADPH fluorescence slope was -4.5e-05 (inactive). Moreover, the slope in assay [7] is 0.00468 (inactive). Further, the result in [8] was inactive.
As for `CCOc1ccc(C2C(C#N)=C(N)SC(N)=C2C#N)cc1OC`, the cell count in assay [1] turned out to be 654. The inhibition in [1] is -21.3% (inactive); in [2] it was 22.8% (inactive); in assay [4] it was -3.95% (inactive); in assay [9], 5.29% (inactive). The nuclei count in [2] was found to be 177%. The z-score in assay [3] (setting [10]) is 0.539; in [3] (setting [11]) it was -1.2; in assay [3] (setting [12]), 0.0794. In addition, in assay [5], the fluorescence slope was -0.291 (inactive). The NADPH fluorescence slope in assay [6] is -3e-05 (inactive). For the same compound, the slope in [7] is 0.00675 (inactive). Further, the compound was called inactive in [8].

The values are drawn from PubChem BioAssay.
